The list is not random: actives were taken first. Their share in the collection is about 2%.
TROY signal inh: inhibitors of TROY-dependent NF-kB signaling | inhibition, % at 10 µM | actives 0.98% (n = 360,000) | Q293 LMP1-TROYcd NF-kB luciferase reporter, 4 h;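 active means compounds whose plate-normalised and pattern-corrected inhibition of the luciferase reporter signal at the single screening dose is 50% or more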
Xi reactivation: X-chromosome reactivation activator; XiGFP mouse fibroblasts, % GFP-positive cells imaging, 3 d; cells co-treated with 5-aza-dC sensitizer; scaled so ellipticine positive control = 100%; activation, % at 7.58 µM; actives 0.055% (n = 360,000); AID 743238;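 active means mean normalized replicate activation at least 10% and every replicate at or above 10%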;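 further: 0% = median of on-plate neutral control wells and 100% = ellipticine 6 µM median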
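Assay system: SV40-immortalized XiGFP fibroblast cells, line 68-5-11; buffer or medium: DMEM plus 5-aza-dC sensitizer; compound: one concentration, pinned; timing: compounds 3 days, fix/stain 15 min at room temperature; benchmarks: positive control ellipticine, 6 µM final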
LGR2 inh: inhibitors of bursicon-induced Drosophila LGR2 receptor cAMP signaling; actives 0.35% (n = 380,000); AID 720647; inhibition, % at 9.99 µM; HEK293 LGR2, CRE-luciferase, bursicon-stimulated, 4 h;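 active means drop in luminescence signal, shown as inhibition above about 50% in the replicate tests, limit read from the data, passing the limit was not always enough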;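 further: agonist challenge used bursicon conditioned medium at about half maximal strength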
CaV13 ICDI inh: Primary screen for inhibitors of IQ motif and Ca2+-dependent inactivation inhibitor domain binding in CACNA1D, Förster resonance energy transfer in living cells, … | HEK cells, CFP/YFP FRET ICDI-IQ, plate reader, 10 min; percent FRET-ratio fall versus neutral wells | inhibition, % at 12.3 µM | actives 0.098% (n = 340,000) | AID 743397;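 active means mean replicate inhibition of at least 30% and at least 1% of replicates passing that level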;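 further: 0% = median of the neutral control wells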
TWEAK-Fn14 inh: inhibitors of TWEAK-Fn14 interaction signaling. TWEAK-stimulated Fn14 reporter cells, luciferase luminescence, 8 h. inhibition, % at 10 µM. actives 2% (n = 360,000). AID 1159606; in the data active means inhibition above about 50%
Active calls of the source: *.

For COc1cccc(-c2ccc3n(c2=O)C[C@@H]2[C@@H](CO)[C@H](C(=O)NCCN4CCCCC4)N(C)[C@H]32)c1 the results were Xi reactivation 0.5 and LGR2 inh -5.7.
For Fc1cccc(NC(=S)NCc2ccccn2)c1 the results were TROY signal inh -48.5, Xi reactivation 0.2, LGR2 inh -37.3, CaV13 ICDI inh -3.5 and TWEAK-Fn14 inh -32.1.
Screening Cc1nn2c(N)c(C#N)cnc2c1-c1ccc(Cl)cc1 returned TROY signal inh 7.7 and TWEAK-Fn14 inh -3.0.
`[O-][n+]1ccccc1/C=C/c1ccccc1` gave TROY signal inh 6.5, Xi reactivation 0.5, LGR2 inh -1.9, CaV13 ICDI inh -1.9 and TWEAK-Fn14 inh 10.3.
`COCC(=O)N1CC2(C1)CN(Cc1cccc(Cl)c1)[C@@H](CO)c1[nH]c3cc(OC)ccc3c12` gave Xi reactivation 0.0 and LGR2 inh 6.5.
Screening CCN(CC)S(=O)(=O)c1ccc(Cl)c(NC(=O)COC(=O)c2cc(-c3ccccc3Cl)nc3ccccc23)c1 returned TROY signal inh 94.8*, Xi reactivation 0.1, LGR2 inh 12.6, CaV13 ICDI inh -4.3 and TWEAK-Fn14 inh 109.8*.
Screening CCNCC(=O)N1c2ccccc2CCc2ccc(NC(=O)OCC)cc21 returned TROY signal inh 7.4 and TWEAK-Fn14 inh 4.2.
For Cc1ccc(N=c2c([N+](=O)[O-])nn(-c3ccc4c(c3)OCCO4)n2O)cc1F the results were TROY signal inh 90.6*, Xi reactivation 0.1, LGR2 inh 34.7, CaV13 ICDI inh -13.0 and TWEAK-Fn14 inh 99.8*.
Screening Oc1cc(NCc2ccc(F)cc2)cc2cccnc12 returned TROY signal inh -12.1, Xi reactivation 0.7, LGR2 inh -4.1, CaV13 ICDI inh -5.2 and TWEAK-Fn14 inh -2.5.
For CC(=O)Oc1ccc(C(=O)Nc2ccccc2NC(=O)c2ccc(OC(C)=O)cc2)cc1 the results were TROY signal inh 28.0, Xi reactivation 0.3, LGR2 inh 14.1, CaV13 ICDI inh -18.4 and TWEAK-Fn14 inh 28.6.
For O=C(Nc1ccccc1-c1nc2ccccc2[nH]1)c1ccc(S(=O)(=O)N2CCCCC2)cc1 the results were TROY signal inh 21.1, LGR2 inh 15.2, CaV13 ICDI inh -3.2 and TWEAK-Fn14 inh 11.5.
`C[C@H](CO)N1C[C@H](C)[C@H](CN(C)C(=O)Nc2ccc(C(F)(F)F)cc2)OCCCC[C@H](C)Oc2ccc(NC(=O)Cc3ccccc3)cc2C1=O` gave Xi reactivation 0.2 and LGR2 inh 2.5.
O=C(Nc1ccc(NC(=O)c2ccco2)nc1)c1ccccn1 was read as TROY signal inh -40.1, CaV13 ICDI inh -4.8 and TWEAK-Fn14 inh 51.9*.
Screening C[C@@H]1CN([C@H](C)CO)C(=O)c2cc(NS(=O)(=O)c3ccc(Cl)cc3)ccc2O[C@@H](C)CCCCO[C@@H]1CN(C)C(=O)NC1CCCCC1 returned Xi reactivation 0.0 and LGR2 inh 4.9.
COC(=O)N1C(=O)[C@@](c2ccccc2)(C2CCCCC2)N1C(=O)OC was read as TROY signal inh 49.4, Xi reactivation 0.0, LGR2 inh 23.8, CaV13 ICDI inh -11.1 and TWEAK-Fn14 inh 73.5*.
Screening O=C(OCc1cc2ccccc2[nH]c1=O)c1cccs1 returned TROY signal inh 43.1, Xi reactivation 0.0, LGR2 inh -13.9, CaV13 ICDI inh -5.2 and TWEAK-Fn14 inh 56.8*.
CN1C(=O)c2cc(NC(=O)c3cccc(C(F)(F)F)c3)ccc2OC[C@@H]2O[C@H](CC(=O)O)CC[C@@H]21 was read as Xi reactivation 0.0 and LGR2 inh -4.8.
Screening O=C1C(Nc2ccccc2)=C(N2CCCCC2)C(=O)c2ccccc21 returned TROY signal inh -36.7, CaV13 ICDI inh -6.8 and TWEAK-Fn14 inh 21.5.
CCCNC(=O)N(C)C[C@@H]1Oc2cc(C#CCC(C)C)ccc2S(=O)(=O)N([C@@H](C)CO)C[C@H]1C was read as Xi reactivation -1.3 and LGR2 inh -1.7.
For O=C(Nc1nc2ccccc2[nH]1)c1ccccc1 the results were TROY signal inh 40.5 and TWEAK-Fn14 inh 79.0*.
`Oc1c(N=Nc2nn[nH]n2)ccc2ccccc12` gave TROY signal inh 24.4, Xi reactivation 0.2, LGR2 inh -13.2, CaV13 ICDI inh -4.5 and TWEAK-Fn14 inh 52.1*.
O=C(NCC[C@@H]1CC[C@H](NC(=O)c2cnccn2)[C@H](CO)O1)Nc1ccc(F)cc1 was read as Xi reactivation -0.4 and LGR2 inh -5.6.
For COCCn1cnc2c1c(=O)n(CC(=O)NC(=O)NC(C)(C)C)c(=O)n2Cc1ccccc1 the results were TROY signal inh -3.3, Xi reactivation 0.2, LGR2 inh -13.0, CaV13 ICDI inh -16.0 and TWEAK-Fn14 inh 26.1.
For O=C(NCCc1cccs1)C(c1ccccc1)c1ccccc1 the results were TROY signal inh -2.6, Xi reactivation 0.3, LGR2 inh 14.0, CaV13 ICDI inh -5.0 and TWEAK-Fn14 inh 7.2.
COc1cccc(C(=O)Nc2ccc3c(c2)C(=O)N(C)[C@@H]2CC[C@@H](CC(=O)NCc4ccc(F)cc4)O[C@H]2CO3)c1 was read as Xi reactivation 0.0 and LGR2 inh 18.5.
Cc1ccccc1-c1nc2sc3c(c2c(=O)n1N)CCCC3 was read as TROY signal inh 77.2* and TWEAK-Fn14 inh 70.6*.
Screening COC(=O)c1ccc(COc2ccccc2/C=C(\C#N)C(=O)Nc2c(C)cccc2C)cc1 returned TROY signal inh 31.5, Xi reactivation 0.1, LGR2 inh 27.4, CaV13 ICDI inh -2.5 and TWEAK-Fn14 inh 61.3*.
`CN=c1scc(-c2ccc([N+](=O)[O-])cc2)n1/N=C/c1ccco1` gave TROY signal inh -18.9, Xi reactivation 0.3, LGR2 inh -57.3, CaV13 ICDI inh -0.1 and TWEAK-Fn14 inh 0.1.
Screening Cc1nc2c(C(=O)NCCC(C)C)c[nH]n2c(=O)c1Cc1ccccc1F returned TROY signal inh 68.6* and TWEAK-Fn14 inh 16.2.
For CCOc1ccc(NC(=O)CN(C)C(=O)c2ccncc2)cc1OCC the results were TROY signal inh 5.0, Xi reactivation 0.0, LGR2 inh 4.5, CaV13 ICDI inh -4.0 and TWEAK-Fn14 inh 68.4*.
`CCCC(=O)Nc1ccc2c(c1)OC[C@H](C)N(CCC(F)(F)F)C[C@@H](C)[C@@H](OC)CN(C)C2=O` gave Xi reactivation 0.0 and LGR2 inh -14.1.
Cc1cc(O)c2c(c1O)C(=O)[C@]13C(=C2O)C(=O)[C@@H]2[C@@H](O)[C@H]1[C@@H]1[C@H](O)[C@H]3C(=O)C3=C(O)c4c(O)cc(C)c(O)c4C(=O)[C@]312 was read as TROY signal inh 28.5 and TWEAK-Fn14 inh 65.0*.
Cc1cccc(N(C)S(=O)(=O)c2ccc3c(c2)C(C)(C)C(=O)N3C)c1 was read as TROY signal inh -13.5, Xi reactivation 0.2, LGR2 inh -4.3, CaV13 ICDI inh -5.0 and TWEAK-Fn14 inh 88.5*.

Screens from PubChem BioAssay.
